Experimental data as given in ChEMBL document CHEMBL4052814, “GNE-781, A Highly Advanced Potent and Selective Bromodomain Inhibitor of Cyclic Adenosine Monophosphate Response Element Binding Protein, Binding Protein (CBP)” (J Med Chem, 2017).
≈ marks a conversion by molar mass, not a printed value.

Columns and labels:
[1] = Clearance in beagle dog at 1 mg/kg, iv or 5 mg/kg, po by LC-MS/MS method; format: ADME, organism-based, Canis lupus familiaris; details: in vivo
Procedure, shortened: (§1)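 Non-naïve male beagle dogs, n = 3 per route. Dosed 1 mg/kg i.v. in EtOH/PEG400/water (20/15/65) or 5 mg/kg p.o. in 0.5% methylcellulose, 0.2% Tween 80; oral groups fasted overnight until 4 h post-dose. Peripheral blood taken pre-dose to 24 h and processed to K2EDTA plasma. Analysed by non-validated LC-MS/MS.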

[2] = Cmax in cynomolgus monkey at 1 mg/kg, iv or 5 mg/kg, po by LC-MS/MS method; format: ADME, organism-based, Macaca fascicularis; details: in vivo
Procedure, shortened: (§2)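 Non-naïve male cynomolgus monkeys, at least 2 years old, n = 3 per route. Given 1 mg/kg i.v. in EtOH/PEG400/water (20/15/65) or 5 mg/kg p.o. in 0.5% methylcellulose, 0.2% Tween 80; oral groups fasted. Plasma (K2EDTA) collected pre-dose to 24 h. Analysed by non-validated LC-MS/MS.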

[3] = Half life in Sprague-Dawley rat at 1 mg/kg, iv or 5 mg/kg, po by LC-MS/MS method; format: ADME, organism-based; details: in vivo
Procedure, shortened: (§3)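 Male Sprague-Dawley rats, 6–9 weeks, n = 3 per route. Dosed 1 mg/kg i.v. in PEG400/water (35/65) or 5 mg/kg p.o. in 0.5% methylcellulose, 0.2% Tween 80; oral groups fasted overnight until 4 h post-dose. Catheter blood sampled 0.033–24 h into K2EDTA and spun to plasma. Analysed by non-validated LC-MS/MS.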

[4] = AUClast in cynomolgus monkey at 1 mg/kg, iv or 5 mg/kg, po by LC-MS/MS method; format: ADME, organism-based, Macaca fascicularis; details: in vivo; procedure, shortened: as §2
[5] = Oral bioavailability in CD-1 mouse at 5 mg/kg by LC-MS/MS method; format: ADME, organism-based; details: in vivo
Procedure, shortened: (§4)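 Female CD-1 mice, 6–9 weeks, n = 3 per route. Dosed 1 mg/kg i.v. in PEG400/water (35/65) or 5 mg/kg p.o. as a suspension in 0.5% methylcellulose, 0.2% Tween 80. Serial tail-nick blood sampled to 24 h, diluted in EDTA-water. Parent drug measured by non-validated LC-MS/MS after acetonitrile precipitation with an indomethacin internal standard.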

[6] = Cmax in Sprague-Dawley rat at 1 mg/kg, iv or 5 mg/kg, po by LC-MS/MS method; format: ADME, organism-based; details: in vivo; procedure, shortened: as §3
[7] = target: Transcription initiation factor TFIID subunit 1 (Homo sapiens, UniProt P21675); assay: Displacement of biotinylated histone H3K14 peptide ligand from recombinant His-tagged TAF1 bromodomain-2 (unknown origin) measured after 10 mins by TR-FRET assay
[8] = AUClast in beagle dog at 1 mg/kg, iv or 5 mg/kg, po by LC-MS/MS method; format: ADME, organism-based, Canis lupus familiaris; details: in vivo; procedure, shortened: as §1
[9] = target: Histone acetyltransferase KAT2A (Homo sapiens, UniProt Q92830); assay: Displacement of biotinylated histone H3K14 peptide ligand from recombinant His-tagged human GCN5L2 measured after 10 mins by TR-FRET assay
[10] = Kinetic solubility of the compound in PBS at 200 uM at pH 7.4 after 24 hrs by LCMS-chemiluminescence nitrogen detection assay; format: physicochemical; details: read-out: Kinetic_solubility
Procedure, shortened: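 A 10 mM DMSO stock was diluted into PBS pH 7.4 to give 200 µM compound in 2% DMSO. Samples were shaken for 24 h at room temperature at 1000 rpm, then filtered and diluted 2-fold. Each was injected twice into LCMS-CLND and quantified against a caffeine calibration curve with correction for nitrogen count.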

[11] = Half life in beagle dog at 1 mg/kg, iv or 5 mg/kg, po by LC-MS/MS method; format: ADME, organism-based, Canis lupus familiaris; details: in vivo; procedure, shortened: as §1
[12] = Volume of distribution at steady state in CD-1 mouse at 1 mg/kg, iv or 5 mg/kg, po by LC-MS/MS method; format: ADME, organism-based; details: in vivo, read-out: Vdss
Procedure, shortened: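 Female CD-1 mice, 6–9 weeks old, n=3 per route. Dosing was 1 mg/kg i.v. in PEG400/water 35/65 or 5 mg/kg p.o. in 0.5% methylcellulose/0.2% Tween 80. Serial tail-nick blood was taken to 24 h and diluted in EDTA water. Quantified by LC-MS/MS (MRM, positive ESI), LLOQ 0.002 μM.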

[13] = Oral bioavailability in Sprague-Dawley rat at 5 mg/kg by LC-MS/MS method; format: ADME, organism-based; details: in vivo; procedure, shortened: as §3
[14] = Half life in CD-1 mouse at 1 mg/kg, iv or 5 mg/kg, po by LC-MS/MS method; format: ADME, organism-based; details: in vivo; procedure, shortened: as §4
[15] = target: Bromodomain adjacent to zinc finger domain protein 2B (Homo sapiens, UniProt Q9UIF8); assay: Displacement of biotinylated histone H3K14 peptide ligand from human recombinant His-tagged BAZ2B measured after 10 mins by TR-FRET assay
[16] = Clearance in cynomolgus monkey at 1 mg/kg, iv or 5 mg/kg, po by LC-MS/MS method; format: ADME, organism-based, Macaca fascicularis; details: in vivo; procedure, shortened: as §2
[17] = target: Histone acetyltransferase p300 (Homo sapiens, UniProt Q09472); assay: Displacement of biotinylated histone H3K14 peptide ligand from human recombinant His-tagged P300 measured after 10 mins by TR-FRET assay
[18] = target: Chromatin remodeling regulator CECR2 (Homo sapiens, UniProt Q9BXF3); assay: Displacement of biotinylated histone H3K14 peptide ligand from human recombinant His-tagged CECR2 measured after 10 mins by TR-FRET assay
[19] = Ratio of unbound concentration in rat brain to plasma at 250 mg/kg measured after 3 hrs postdose; format: ADME, organism-based; details: read-out: K(p,uu,brain)
[20] = AUClast in CD-1 mouse at 1 mg/kg, iv or 5 mg/kg, po by LC-MS/MS method; format: ADME, organism-based; details: in vivo; procedure, shortened: as §4
[21] = Apparent permeability from apical side to basolateral side in MDCK cells at 10 uM measured after 180 mins by LC-MS/MS analysis; format: ADME, cell-based, Canis lupus familiaris; details: dog
[22] = Half life in cynomolgus monkey at 1 mg/kg, iv or 5 mg/kg, po by LC-MS/MS method; format: ADME, organism-based, Macaca fascicularis; details: in vivo; procedure, shortened: as §2
[23] = Clearance in Sprague-Dawley rat at 1 mg/kg, iv or 5 mg/kg, po by LC-MS/MS method; format: ADME, organism-based; details: in vivo; procedure, shortened: as §3
[24] = Volume of distribution at steady state in cynomolgus monkey at 1 mg/kg, iv or 5 mg/kg, po by LC-MS/MS method; format: ADME, organism-based, Macaca fascicularis; details: in vivo, read-out: Vdss
Procedure, shortened: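 Non-naïve male beagle dogs or cynomolgus monkeys, n=3 per route. Dosing was 1 mg/kg i.v. in EtOH/PEG400/water 20/15/65 or 5 mg/kg p.o. in 0.5% methylcellulose/0.2% Tween 80; the p.o. group was fasted overnight. Peripheral blood was taken pre-dose to 24 h into K2EDTA and processed to plasma. Quantified by LC-MS/MS.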

[25] = Protein binding in human plasma at 5 uM incubated for 4 hrs measured by LC-MS/MS method; format: ADME, cell-free; details: read-out: PPB (converted)

Chain of Histone acetyltransferase p300 (Q09472 whole entry): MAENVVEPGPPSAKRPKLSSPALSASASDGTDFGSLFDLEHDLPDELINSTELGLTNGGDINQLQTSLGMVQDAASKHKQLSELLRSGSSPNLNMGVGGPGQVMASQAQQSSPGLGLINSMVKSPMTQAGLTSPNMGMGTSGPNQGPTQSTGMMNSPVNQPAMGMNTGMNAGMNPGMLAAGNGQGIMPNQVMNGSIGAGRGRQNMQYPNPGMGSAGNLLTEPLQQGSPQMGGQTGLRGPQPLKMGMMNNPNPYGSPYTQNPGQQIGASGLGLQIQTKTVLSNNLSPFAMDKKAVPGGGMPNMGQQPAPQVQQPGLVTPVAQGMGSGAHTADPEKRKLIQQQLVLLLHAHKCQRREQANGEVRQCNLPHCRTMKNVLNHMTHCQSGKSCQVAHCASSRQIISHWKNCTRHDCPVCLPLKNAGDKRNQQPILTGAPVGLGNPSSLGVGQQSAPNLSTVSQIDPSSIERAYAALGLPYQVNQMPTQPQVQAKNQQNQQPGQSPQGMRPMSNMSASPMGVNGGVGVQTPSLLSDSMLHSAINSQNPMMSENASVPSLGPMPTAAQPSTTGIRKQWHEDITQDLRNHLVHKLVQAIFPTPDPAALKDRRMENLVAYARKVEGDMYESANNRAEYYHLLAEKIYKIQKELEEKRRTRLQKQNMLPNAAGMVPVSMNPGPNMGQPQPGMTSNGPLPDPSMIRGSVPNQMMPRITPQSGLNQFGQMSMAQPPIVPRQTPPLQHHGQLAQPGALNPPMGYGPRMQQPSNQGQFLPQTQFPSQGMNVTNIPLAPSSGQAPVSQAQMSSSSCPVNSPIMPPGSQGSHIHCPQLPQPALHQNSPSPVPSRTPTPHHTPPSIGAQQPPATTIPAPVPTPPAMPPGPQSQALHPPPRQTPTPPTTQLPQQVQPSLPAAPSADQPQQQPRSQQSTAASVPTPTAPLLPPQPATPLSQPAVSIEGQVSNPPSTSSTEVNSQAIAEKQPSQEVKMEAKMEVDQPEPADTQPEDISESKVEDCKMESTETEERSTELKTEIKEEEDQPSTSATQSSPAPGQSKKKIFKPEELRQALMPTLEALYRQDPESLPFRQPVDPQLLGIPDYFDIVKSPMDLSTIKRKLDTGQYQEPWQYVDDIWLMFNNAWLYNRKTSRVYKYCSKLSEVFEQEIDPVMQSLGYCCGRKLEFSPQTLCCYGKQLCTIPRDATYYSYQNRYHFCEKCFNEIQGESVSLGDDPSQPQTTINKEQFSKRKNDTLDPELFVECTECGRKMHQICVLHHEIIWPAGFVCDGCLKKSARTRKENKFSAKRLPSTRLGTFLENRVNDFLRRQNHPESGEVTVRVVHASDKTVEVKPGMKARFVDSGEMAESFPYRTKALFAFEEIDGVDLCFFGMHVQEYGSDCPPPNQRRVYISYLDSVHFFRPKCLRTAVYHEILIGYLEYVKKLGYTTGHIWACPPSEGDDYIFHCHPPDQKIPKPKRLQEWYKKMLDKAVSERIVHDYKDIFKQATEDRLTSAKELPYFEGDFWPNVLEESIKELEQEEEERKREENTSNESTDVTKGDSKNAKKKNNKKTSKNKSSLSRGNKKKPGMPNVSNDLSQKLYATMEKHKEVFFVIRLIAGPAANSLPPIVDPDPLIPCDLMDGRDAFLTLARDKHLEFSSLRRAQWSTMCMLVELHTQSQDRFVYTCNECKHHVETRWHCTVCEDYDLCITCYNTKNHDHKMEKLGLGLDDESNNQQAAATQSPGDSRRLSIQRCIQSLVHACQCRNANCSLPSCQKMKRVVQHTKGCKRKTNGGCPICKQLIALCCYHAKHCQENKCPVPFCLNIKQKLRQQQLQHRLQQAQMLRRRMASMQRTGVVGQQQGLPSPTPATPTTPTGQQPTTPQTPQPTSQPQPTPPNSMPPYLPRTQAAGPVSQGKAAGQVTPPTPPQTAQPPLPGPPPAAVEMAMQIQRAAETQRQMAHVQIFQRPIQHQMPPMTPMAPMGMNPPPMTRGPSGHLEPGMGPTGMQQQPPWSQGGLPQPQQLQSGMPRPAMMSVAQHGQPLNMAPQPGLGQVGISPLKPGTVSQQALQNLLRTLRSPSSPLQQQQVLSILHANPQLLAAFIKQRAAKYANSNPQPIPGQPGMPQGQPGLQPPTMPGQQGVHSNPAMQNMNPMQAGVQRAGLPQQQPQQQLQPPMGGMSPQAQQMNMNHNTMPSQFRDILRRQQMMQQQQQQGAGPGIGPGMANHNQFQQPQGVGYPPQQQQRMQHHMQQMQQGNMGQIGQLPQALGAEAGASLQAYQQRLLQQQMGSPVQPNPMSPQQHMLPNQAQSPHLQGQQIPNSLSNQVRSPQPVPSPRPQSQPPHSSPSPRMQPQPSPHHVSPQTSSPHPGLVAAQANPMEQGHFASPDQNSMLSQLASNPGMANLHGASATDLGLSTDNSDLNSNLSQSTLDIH
Chain of Transcription initiation factor TFIID subunit 1 (P21675 whole entry): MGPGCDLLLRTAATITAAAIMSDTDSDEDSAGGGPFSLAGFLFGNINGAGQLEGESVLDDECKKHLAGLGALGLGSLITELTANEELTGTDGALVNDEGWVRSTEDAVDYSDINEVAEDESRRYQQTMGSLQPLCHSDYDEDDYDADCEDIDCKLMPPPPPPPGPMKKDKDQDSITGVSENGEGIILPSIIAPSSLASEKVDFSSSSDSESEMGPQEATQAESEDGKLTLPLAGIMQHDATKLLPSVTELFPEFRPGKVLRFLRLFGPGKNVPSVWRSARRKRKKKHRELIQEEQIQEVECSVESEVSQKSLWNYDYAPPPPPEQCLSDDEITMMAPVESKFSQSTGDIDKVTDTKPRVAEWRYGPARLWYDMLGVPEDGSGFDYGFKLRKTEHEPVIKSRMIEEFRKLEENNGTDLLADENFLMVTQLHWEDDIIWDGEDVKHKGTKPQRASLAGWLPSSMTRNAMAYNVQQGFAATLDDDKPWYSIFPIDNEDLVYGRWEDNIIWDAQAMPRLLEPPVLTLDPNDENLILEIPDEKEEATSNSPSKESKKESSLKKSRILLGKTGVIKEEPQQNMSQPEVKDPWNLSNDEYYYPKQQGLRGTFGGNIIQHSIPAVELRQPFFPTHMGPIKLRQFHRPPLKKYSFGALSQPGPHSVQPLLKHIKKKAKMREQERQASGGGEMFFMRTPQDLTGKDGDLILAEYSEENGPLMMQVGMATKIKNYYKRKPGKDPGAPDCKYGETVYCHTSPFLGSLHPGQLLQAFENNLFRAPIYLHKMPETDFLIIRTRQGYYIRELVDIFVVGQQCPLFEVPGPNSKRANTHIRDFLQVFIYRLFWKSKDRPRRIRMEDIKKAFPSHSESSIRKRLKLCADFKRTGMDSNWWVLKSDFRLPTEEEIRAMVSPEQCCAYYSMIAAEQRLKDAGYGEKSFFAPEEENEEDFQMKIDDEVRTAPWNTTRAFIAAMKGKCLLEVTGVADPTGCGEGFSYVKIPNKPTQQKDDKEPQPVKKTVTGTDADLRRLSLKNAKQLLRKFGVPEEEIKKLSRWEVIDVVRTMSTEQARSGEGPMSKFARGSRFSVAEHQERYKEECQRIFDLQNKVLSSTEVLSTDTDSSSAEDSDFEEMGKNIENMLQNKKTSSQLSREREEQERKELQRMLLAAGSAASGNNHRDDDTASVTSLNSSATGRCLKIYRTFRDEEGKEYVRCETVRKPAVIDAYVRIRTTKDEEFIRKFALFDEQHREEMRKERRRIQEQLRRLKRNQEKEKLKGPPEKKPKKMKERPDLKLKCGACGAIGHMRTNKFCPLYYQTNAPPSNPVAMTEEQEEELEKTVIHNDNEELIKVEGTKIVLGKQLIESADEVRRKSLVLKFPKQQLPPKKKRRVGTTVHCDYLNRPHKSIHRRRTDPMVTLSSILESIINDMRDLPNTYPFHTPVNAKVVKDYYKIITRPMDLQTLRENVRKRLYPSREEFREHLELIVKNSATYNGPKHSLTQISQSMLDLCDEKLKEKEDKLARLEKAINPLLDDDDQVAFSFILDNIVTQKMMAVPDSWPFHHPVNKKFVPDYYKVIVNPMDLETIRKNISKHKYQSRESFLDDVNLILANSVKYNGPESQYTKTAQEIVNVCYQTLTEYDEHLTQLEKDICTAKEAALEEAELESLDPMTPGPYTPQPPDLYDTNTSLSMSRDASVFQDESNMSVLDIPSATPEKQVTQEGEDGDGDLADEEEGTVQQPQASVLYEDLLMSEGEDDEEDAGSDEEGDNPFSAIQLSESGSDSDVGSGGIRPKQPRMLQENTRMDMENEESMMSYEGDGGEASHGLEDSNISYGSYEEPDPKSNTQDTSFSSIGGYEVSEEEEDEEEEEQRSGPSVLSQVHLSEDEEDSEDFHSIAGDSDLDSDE
Chain of Histone acetyltransferase KAT2A (Q92830 whole entry): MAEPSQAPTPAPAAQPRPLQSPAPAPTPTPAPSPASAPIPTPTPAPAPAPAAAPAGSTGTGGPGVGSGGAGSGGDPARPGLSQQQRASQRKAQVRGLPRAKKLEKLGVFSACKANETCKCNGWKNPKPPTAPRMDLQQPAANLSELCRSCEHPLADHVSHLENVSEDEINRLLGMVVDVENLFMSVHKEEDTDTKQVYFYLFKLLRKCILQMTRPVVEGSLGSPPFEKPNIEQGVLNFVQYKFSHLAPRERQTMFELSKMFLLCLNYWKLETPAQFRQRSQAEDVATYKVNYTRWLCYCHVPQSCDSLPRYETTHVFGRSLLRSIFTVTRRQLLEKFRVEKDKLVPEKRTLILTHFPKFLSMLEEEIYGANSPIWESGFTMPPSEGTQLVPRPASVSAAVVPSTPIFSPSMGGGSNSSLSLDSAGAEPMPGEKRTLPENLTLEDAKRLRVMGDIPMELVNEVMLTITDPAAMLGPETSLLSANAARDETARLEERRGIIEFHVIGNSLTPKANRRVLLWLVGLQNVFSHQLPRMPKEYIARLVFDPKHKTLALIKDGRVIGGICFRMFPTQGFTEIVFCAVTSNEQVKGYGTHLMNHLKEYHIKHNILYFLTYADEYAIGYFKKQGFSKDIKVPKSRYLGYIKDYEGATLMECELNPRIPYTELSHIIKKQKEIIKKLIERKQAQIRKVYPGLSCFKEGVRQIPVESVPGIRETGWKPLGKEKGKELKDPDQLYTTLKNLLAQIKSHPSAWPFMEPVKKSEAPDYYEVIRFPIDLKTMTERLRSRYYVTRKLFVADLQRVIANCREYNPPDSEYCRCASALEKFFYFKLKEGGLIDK

| clearance [1] | Cmax [2] | half-life [3] | AUC(0-t) [4] | bioavailability [5] | Cmax [6] | IC50 [7] | AUC(0-t) [8] | IC50 [9] | solubility kinetic at 24 h, 200 µM [10] | half-life [11] | Vd [12] | bioavailability [13] | half-life [14] | IC50 [15] | clearance [16] | IC50 [17] | IC50 [18] | Kp uu at 3 h [19] | AUC(0-t) [20] | Structure (SMILES) | also measured |
| --- | --- | --- | --- | --- | --- | --- | --- | --- | --- | --- | --- | --- | --- | --- | --- | --- | --- | --- | --- | --- | --- |
| 4.8 mL/min/kg | 1900 nM | 3.7 h | 2.5 µM·h | 73% | 4100 nM | > 20 µM | 44 µM·h | > 20 µM | 95 µM (≈ 49.9 µg/mL) | 4.7 h | 0.6 L/kg | 37% | 1.4 h | > 18 µM | 18 mL/min/kg | 0.0012 µM | > 20 µM | 0.02 | 6.5 µM·h | CNC(=O)N1CCc2c(c(N3CCCc4cc(-c5cnn(C)c5)c(C(F)F)cc43)nn2C2CCOCC2)C1 | Papp A→B at 3 h, 10 µM [21]: 19 ×10⁻⁶ cm/s; half-life [22]: 0.72 h; clearance [23]: 3.8 mL/min/kg; Vd [24]: 1 L/kg; fraction unbound at 4 h, 5 µM [25]: 0.16 |
| 4.6 mL/min/kg | 1600 nM | 0.66 h | 8.5 µM·h | 72% | 3200 nM | > 20 µM | 31 µM·h | > 20 µM | 76 µM (≈ 38.8 µg/mL) | 4.2 h | 0.81 L/kg | 93% | 1.1 h | > 20 µM | 7.4 mL/min/kg | 0.0013 µM | 14 µM | 0.43 | 13.7 µM·h | CC(=O)N1CCc2c(c(N3CCCc4cc(-c5cnn(C)c5)c(C(F)F)cc43)nn2C2CCOCC2)C1 | Papp A→B at 3 h, 10 µM [21]: 15 ×10⁻⁶ cm/s; half-life [22]: 2.8 h; clearance [23]: 16 mL/min/kg; Vd [24]: 1.4 L/kg; fraction unbound at 4 h, 5 µM [25]: 0.16 |
